B1: tRNA (parent)
chain: GUUCCGUUGGCGUAAUGGUAACGCGUCUCCCUCCUAAGGAGAAGACUGCGGGUUCGAGUCCCGUACGGAACG

Variants of: B1
Experiment: yeast fitness, log relative to wild type (ln ratio); higher = fitter; tRNA-Arg(CCU), competitive growth, 37 C, 1 M NaCl
How it was run: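 A combinatorial tRNA-Arg(CCU) variant library was carried on a HIS3 centromeric plasmid in BY4742 lacking the chromosomal gene, from two independent transformations. Pools grew 4 generations in SC-HIS at 30 °C, then ~6.5 generations (~26.5 h) in SC-HIS 1M NaCl at 37 °C, with three outputs per input. Variants were counted by 125 bp paired-end Illumina sequencing. Fitness is ln of each genotype's generations (OD-scaled log2 output/input frequency, inverse-variance weighted across replicates) over the wild-type's.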

Variant	yeast fitness (ln)
GUUCCGUUGGCGUAAUGGUAACGCGUCUCCCUCCUAAGGAGACGAUUGCGGGUUCGAGUCCCGUAAGGGUUG	-0.341
GCUCCUUUGGCGUAAUGGUAACGCGUCUCCCUCCUAAGGAGACGACUGCGGGUUCGAGUCCCGUAUGGAAUG	-0.349
AUUCCAUUGGCGUAAUGGUAACGCGUUUCCCUCCUAAGGAGACGACUGCGGGUUCGAGUCCCGUAUGGAGUG	-0.323
GGUCCAUUGGCGUAAUGGUAACGCGUCUCCCUCCUAAGGAGAAGAUUGCGGGUUCGAGUCCCGUACGGGGCG	-0.115
GGUCCUUUGGCGUAAUGGUAACGCGUCUCCCUCCUAAGGAGAAGAUUGCGGGUUCGAGUCCCGUAUGGGGCG	-0.162
GUUCCUUUGGCGUAAUGGUAACGCGUUUCCCUCCUAAGGAGAAGAUUGCGGGUUCGAGUCCCGUACGGGACG	-0.15
AUUCCUUUGGCGUAAUGGUAACGCGUUUCCCUCCUAAGGAGACGACUGCGGGUUCGAGUCCCGUAUGGAGUG	-0.415
ACUCCGUUGGCGUAAUGGUAACGCGUUUCCCUCCUAAGGAGACGACUGCGGGUUCGAGUCCCGUAUGGAGUG	-0.197
AGUCCAUUGGCGUAAUGGUAACGCGUUUCCCUCCUAAGGAGACGACUGCGGGUUCGAGUCCCGUACGGAACG	-0.235
AGUCCAUUGGCGUAAUGGUAACGCGUCUCCCUCCUAAGGAGAAGAUUGCGGGUUCGAGUCCCGUAUGGGUCG	-0.383
GUUCCGUUGGCGUAAUGGUAACGCGUUUCCCUCCUAAGGAGAAGACUGCGGGUUCGAGUCCCGUACGGAAUG	-0.0403
AUUCCUUUGGCGUAAUGGUAACGCGUUUCCCUCCUAAGGAGAAGAUUGCGGGUUCGAGUCCCGUAUGGAAUG	-0.297
GCUCCAUUGGCGUAAUGGUAACGCGUUUCCCUCCUAAGGAGAAGACUGCGGGUUCGAGUCCCGUAAGGAUUG	-0.269
GCUCCUUUGGCGUAAUGGUAACGCGUUUCCCUCCUAAGGAGAAGAUUGCGGGUUCGAGUCCCGUAUGGAGUG	-0.177
GCUCCGUUGGCGUAAUGGUAACGCGUUUCCCUCCUAAGGAGAAGAUUGCGGGUUCGAGUCCCGUAAGGAUUG	-0.134
AUUCCAUUGGCGUAAUGGUAACGCGUCUCCCUCCUAAGGAGAAGACUGCGGGUUCGAGUCCCGUAUGGAACG	-0.113
AUUCCGUUGGCGUAAUGGUAACGCGUCUCCCUCCUAAGGAGACGACUGCGGGUUCGAGUCCCGUACGGGUUG	-0.366
ACUCCUUUGGCGUAAUGGUAACGCGUUUCCCUCCUAAGGAGAAGACUGCGGGUUCGAGUCCCGUAUGGGGUG	-0.251
GGUCCAUUGGCGUAAUGGUAACGCGUUUCCCUCCUAAGGAGAAGAUUGCGGGUUCGAGUCCCGUACGGGGUG	-0.194
ACUCCGUUGGCGUAAUGGUAACGCGUUUCCCUCCUAAGGAGAAGACUGCGGGUUCGAGUCCCGUAAGGAGUG	-0.221
GUUCCAUUGGCGUAAUGGUAACGCGUUUCCCUCCUAAGGAGACGAUUGCGGGUUCGAGUCCCGUAAGGGUCG	-0.28
GGUCCUUUGGCGUAAUGGUAACGCGUUUCCCUCCUAAGGAGACGAUUGCGGGUUCGAGUCCCGUAAGGGGCG	-0.187
ACUCCAUUGGCGUAAUGGUAACGCGUCUCCCUCCUAAGGAGACGAUUGCGGGUUCGAGUCCCGUACGGAGUG	-0.354
ACUCCGUUGGCGUAAUGGUAACGCGUUUCCCUCCUAAGGAGACGAUUGCGGGUUCGAGUCCCGUAAGGAUUG	-0.27
ACUCCAUUGGCGUAAUGGUAACGCGUCUCCCUCCUAAGGAGAAGACUGCGGGUUCGAGUCCCGUAUGGGUCG	-0.0166

Variant	yeast fitness (ln)
AGUCCAUUGGCGUAAUGGUAACGCGUUUCCCUCCUAAGGAGAAGACUGCGGGUUCGAGUCCCGUAAGGAUUG	-0.457
GUUCCUUUGGCGUAAUGGUAACGCGUCUCCCUCCUAAGGAGACGAUUGCGGGUUCGAGUCCCGUAUGGGUUG	-0.42
GGUCCAUUGGCGUAAUGGUAACGCGUUUCCCUCCUAAGGAGACGAUUGCGGGUUCGAGUCCCGUAAGGAUUG	-0.331
GGUCCGUUGGCGUAAUGGUAACGCGUCUCCCUCCUAAGGAGACGACUGCGGGUUCGAGUCCCGUACGGAUUG	-0.0697
GUUCCAUUGGCGUAAUGGUAACGCGUCUCCCUCCUAAGGAGAAGACUGCGGGUUCGAGUCCCGUACGGAGUG	-0.175
GUUCCAUUGGCGUAAUGGUAACGCGUCUCCCUCCUAAGGAGAAGAUUGCGGGUUCGAGUCCCGUAAGGAGCG	-0.117
AGUCCAUUGGCGUAAUGGUAACGCGUUUCCCUCCUAAGGAGAAGAUUGCGGGUUCGAGUCCCGUACGGGGCG	-0.226
AGUCCUUUGGCGUAAUGGUAACGCGUCUCCCUCCUAAGGAGACGAUUGCGGGUUCGAGUCCCGUAAGGAACG	-0.364
AGUCCGUUGGCGUAAUGGUAACGCGUCUCCCUCCUAAGGAGACGAUUGCGGGUUCGAGUCCCGUACGGGUCG	-0.132
GCUCCAUUGGCGUAAUGGUAACGCGUUUCCCUCCUAAGGAGACGACUGCGGGUUCGAGUCCCGUACGGAGCG	-0.153
GUUCCGUUGGCGUAAUGGUAACGCGUUUCCCUCCUAAGGAGACGACUGCGGGUUCGAGUCCCGUAUGGAAUG	-0.269
AUUCCGUUGGCGUAAUGGUAACGCGUUUCCCUCCUAAGGAGAAGACUGCGGGUUCGAGUCCCGUAAGGAAUG	-0.159
GUUCCGUUGGCGUAAUGGUAACGCGUCUCCCUCCUAAGGAGAAGAUUGCGGGUUCGAGUCCCGUAUGGGUCG	-0.0707
ACUCCAUUGGCGUAAUGGUAACGCGUUUCCCUCCUAAGGAGAAGAUUGCGGGUUCGAGUCCCGUAUGGGGCG	-0.364
GGUCCAUUGGCGUAAUGGUAACGCGUUUCCCUCCUAAGGAGACGACUGCGGGUUCGAGUCCCGUACGGAUUG	-0.242
GUUCCUUUGGCGUAAUGGUAACGCGUCUCCCUCCUAAGGAGAAGACUGCGGGUUCGAGUCCCGUAUGGGGCG	-0.271
GCUCCUUUGGCGUAAUGGUAACGCGUCUCCCUCCUAAGGAGACGACUGCGGGUUCGAGUCCCGUAAGGAGUG	-0.0145
AGUCCAUUGGCGUAAUGGUAACGCGUUUCCCUCCUAAGGAGACGAUUGCGGGUUCGAGUCCCGUACGGAACG	-0.242
ACUCCAUUGGCGUAAUGGUAACGCGUCUCCCUCCUAAGGAGACGACUGCGGGUUCGAGUCCCGUAUGGAUUG	-0.301
AUUCCUUUGGCGUAAUGGUAACGCGUCUCCCUCCUAAGGAGAAGACUGCGGGUUCGAGUCCCGUACGGAGCG	-0.192
GCUCCUUUGGCGUAAUGGUAACGCGUCUCCCUCCUAAGGAGACGAUUGCGGGUUCGAGUCCCGUAAGGAAUG	-0.077
ACUCCAUUGGCGUAAUGGUAACGCGUUUCCCUCCUAAGGAGAAGAUUGCGGGUUCGAGUCCCGUACGGAGCG	-0.0476
GUUCCUUUGGCGUAAUGGUAACGCGUCUCCCUCCUAAGGAGACGACUGCGGGUUCGAGUCCCGUAUGGGUCG	-0.356
ACUCCUUUGGCGUAAUGGUAACGCGUCUCCCUCCUAAGGAGAAGAUUGCGGGUUCGAGUCCCGUAAGGAUCG	-0.184
AGUCCGUUGGCGUAAUGGUAACGCGUUUCCCUCCUAAGGAGACGAUUGCGGGUUCGAGUCCCGUAUGGGGUG	-0.3

Variant	yeast fitness (ln)
GUUCCUUUGGCGUAAUGGUAACGCGUUUCCCUCCUAAGGAGAAGAUUGCGGGUUCGAGUCCCGUAAGGGAUG	-0.507
AGUCCUUUGGCGUAAUGGUAACGCGUCUCCCUCCUAAGGAGACGACUGCGGGUUCGAGUCCCGUAUGGGAUG	-0.437
GGUCCAUUGGCGUAAUGGUAACGCGUUUCCCUCCUAAGGAGACGAUUGCGGGUUCGAGUCCCGUAAGGGGUG	-0.252
GUUCCGUUGGCGUAAUGGUAACGCGUUUCCCUCCUAAGGAGACGACUGCGGGUUCGAGUCCCGUACGGGUUG	-0.419
AUUCCUUUGGCGUAAUGGUAACGCGUUUCCCUCCUAAGGAGAAGACUGCGGGUUCGAGUCCCGUAAGGAUCG	-0.407
AUUCCAUUGGCGUAAUGGUAACGCGUUUCCCUCCUAAGGAGACGACUGCGGGUUCGAGUCCCGUACGGAUUG	-0.314
GUUCCUUUGGCGUAAUGGUAACGCGUUUCCCUCCUAAGGAGACGACUGCGGGUUCGAGUCCCGUAUGGGUUG	-0.341
GGUCCUUUGGCGUAAUGGUAACGCGUCUCCCUCCUAAGGAGAAGACUGCGGGUUCGAGUCCCGUACGGAGUG	-0.173
AUUCCAUUGGCGUAAUGGUAACGCGUCUCCCUCCUAAGGAGACGACUGCGGGUUCGAGUCCCGUAUGGAAUG	-0.144
GGUCCAUUGGCGUAAUGGUAACGCGUCUCCCUCCUAAGGAGACGACUGCGGGUUCGAGUCCCGUAAGGAGCG	-0.187
AUUCCGUUGGCGUAAUGGUAACGCGUCUCCCUCCUAAGGAGAAGACUGCGGGUUCGAGUCCCGUAUGGAAUG	-0.105
GUUCCAUUGGCGUAAUGGUAACGCGUUUCCCUCCUAAGGAGAAGACUGCGGGUUCGAGUCCCGUAUGGAUCG	-0.188
ACUCCGUUGGCGUAAUGGUAACGCGUCUCCCUCCUAAGGAGACGACUGCGGGUUCGAGUCCCGUACGGGUCG	-0.0414
AUUCCUUUGGCGUAAUGGUAACGCGUCUCCCUCCUAAGGAGAAGACUGCGGGUUCGAGUCCCGUACGGGGCG	-0.198
AUUCCAUUGGCGUAAUGGUAACGCGUUUCCCUCCUAAGGAGACGAUUGCGGGUUCGAGUCCCGUAAGGAUCG	-0.192
GUUCCAUUGGCGUAAUGGUAACGCGUUUCCCUCCUAAGGAGACGAUUGCGGGUUCGAGUCCCGUAUGGGAUG	-0.307
ACUCCAUUGGCGUAAUGGUAACGCGUUUCCCUCCUAAGGAGACGAUUGCGGGUUCGAGUCCCGUAUGGGUCG	-0.416
GGUCCUUUGGCGUAAUGGUAACGCGUUUCCCUCCUAAGGAGACGAUUGCGGGUUCGAGUCCCGUAAGGAAUG	-0.363
ACUCCGUUGGCGUAAUGGUAACGCGUCUCCCUCCUAAGGAGAAGAUUGCGGGUUCGAGUCCCGUACGGGUCG	-0.016
AUUCCAUUGGCGUAAUGGUAACGCGUUUCCCUCCUAAGGAGACGAUUGCGGGUUCGAGUCCCGUAUGGGAUG	-0.499
GCUCCAUUGGCGUAAUGGUAACGCGUCUCCCUCCUAAGGAGAAGACUGCGGGUUCGAGUCCCGUAUGGAACG	0.00772
AUUCCAUUGGCGUAAUGGUAACGCGUUUCCCUCCUAAGGAGACGACUGCGGGUUCGAGUCCCGUACGGGGCG	-0.0719
GGUCCUUUGGCGUAAUGGUAACGCGUCUCCCUCCUAAGGAGACGACUGCGGGUUCGAGUCCCGUAUGGGGUG	-0.411
AGUCCAUUGGCGUAAUGGUAACGCGUUUCCCUCCUAAGGAGAAGACUGCGGGUUCGAGUCCCGUAUGGAUUG	-0.164
GUUCCUUUGGCGUAAUGGUAACGCGUUUCCCUCCUAAGGAGACGACUGCGGGUUCGAGUCCCGUACGGGUCG	-0.391

From the RNAGym collection of RNA variant scans (doi:10.1038/s41586-018-0170-7)
